Only some compounds are listed: those with a hit (about 2.1% of all), similar ones and a draw of the others.
CAL PDZ FP-1: human CAL PDZ-peptide interaction inhibition. inhibition, % at 20 µM. Q9HD26. 330,000 compounds, 0.02% hits. purified CAL PDZ, TMR-peptide fluorescence polarization, 1 h;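 active = highest replicate inhibition of at least 40%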;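 also: plate controls were DMSO neutral control wells for no effect and unlabeled competitor peptide control wells for full effect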
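System: tagged CAL PDZ domain. Schedule: 1 h room-temperature incubation prior to read. Signal: fluorescence polarization (mP). Measure: percent inhibition from loss of millipolarization.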
CAL PDZ FP-2: inhibitors of human CAL PDZ peptide binding; 300,000 compounds, 0.92% hits; AID 602252; Q9HD26; inhibition, % at 24.9 µM; purified CAL PDZ, TMR-peptide fluorescence polarization, 1 h;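 active = mean inhibition of at least 30% with at least half of replicates also reaching 30%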;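 also: 0% = DMSO neutral control and 100% = excess unlabeled competitor peptide PRC23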
SR-BI HDL uptake: mouse SR-BI HDL lipid transfer inhibition. ldlA[mSR-BI] CHO cells, DiI-HDL uptake fluorescence, 3 h. inhibition, % at 12.5 µM. 320,000 compounds, 0.96% hits;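 active = mean replicate inhibition of at least 70% and a set share of replicates each scoring 70 or more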;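 also: 0% = median of neutral control wells and 100% = median of positive control wells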
Target sequence (Q61009 whole entry, looked up): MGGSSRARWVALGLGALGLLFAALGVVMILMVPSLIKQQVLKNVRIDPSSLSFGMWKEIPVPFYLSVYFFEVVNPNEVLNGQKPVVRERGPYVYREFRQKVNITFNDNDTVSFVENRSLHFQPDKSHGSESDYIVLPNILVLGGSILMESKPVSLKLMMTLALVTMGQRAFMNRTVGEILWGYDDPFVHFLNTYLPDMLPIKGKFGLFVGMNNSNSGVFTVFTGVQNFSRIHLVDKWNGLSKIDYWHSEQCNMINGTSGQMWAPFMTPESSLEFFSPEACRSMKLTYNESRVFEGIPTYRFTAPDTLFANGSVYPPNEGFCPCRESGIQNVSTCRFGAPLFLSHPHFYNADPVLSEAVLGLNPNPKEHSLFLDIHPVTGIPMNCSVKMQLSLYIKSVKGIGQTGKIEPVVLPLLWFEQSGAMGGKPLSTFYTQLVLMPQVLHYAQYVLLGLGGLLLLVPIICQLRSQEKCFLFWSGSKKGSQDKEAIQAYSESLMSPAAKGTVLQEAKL
ARNT-TACC3 inh: ARNT/TACC3 interaction disruption; Q9Y6A5; inhibition, % at 9.99 µM; 390,000 compounds, 0.66% hits; AlphaScreen His-ARNT PAS-B/GST-TACC3 binding, luminescence; TACC3 fragment carries E629A point mutation;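 active = mean inhibition of replicates at least 50% and at least half of replicates each reaching 50%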;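 also: 0% = complete ARNT plus TACC3 wells and 100% = ARNT alone without TACC3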
SR-BI uptake up: enhances SR-BI lipid uptake from DiI-HDL. CHO ldlA[mSR-BI] cells, DiI-HDL uptake fluorescence, 3 h; 100 = double the neutral-control signal. activation, % at 12.5 µM. 320,000 compounds, 0.096% hits;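 active = mean replicate activation of at least 60% and every replicate at or above 60%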;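 also: 0% = median plate neutral-control signal and 100% = twice that signal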
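Assay system: LDL receptor-deficient CHO ldlA cells overexpressing murine SR-BI / Medium: BSA-supplemented, HEPES-buffered Ham's F12, pH 7.4 / Probe or stimulus: DiI-labelled HDL at 10 µg/mL final / Timing: compound with DiI-HDL co-incubation, 3 h at 37 °C / Technique: bottom-read cell fluorescence after medium removal, ex 550/em 595 nm / Measure: HDL uptake via cellular fluorescence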
miR122 inh: blocks miR-122 activity in Huh7 sensor cells; Huh7 miR-122 Renilla luciferase sensor, 48 h; neutral wells = 0, positive control = 100; activation (reporter increase), % at 12.5 µM; 340,000 compounds, 0.3% hits;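 active = mean replicate activation score at least 90 and every replicate individually at or above 90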;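 also: higher luciferase means less miR-122 activity so hits act as miR-122 inhibitors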
The depositor's hits bear a star; ? = inconclusive; nt = not tested or not shown; [ ] = dose if it differs, or a comment.

SMILES	CAL PDZ FP-1	CAL PDZ FP-2	SR-BI HDL uptake	ARNT-TACC3 inh	SR-BI uptake up	miR122 inh
COc1ccccc1NS(=O)(=O)c1cc(NC(=O)Nc2ccc(Cl)cc2Cl)ccc1N1CCCCC1	-1.9	3.8	43.9	-5.0	-43.9	?
Cn1c(N)c(S(=O)(=O)N2CCCC2)c(=O)n(C)c1=O	-0.7	46.5*	13.2	-1.4	-13.2	-5.2
O=C(Nc1ccc(-c2nc3ccccc3o2)cc1)c1ccc(N2CCOCC2)c([N+](=O)[O-])c1	-1.7	-5.0	81.2*	7.2	-81.2	nt
CN(C)C(=O)C[C@H]1CC[C@H]2[C@H](COc3ccc(NC(=O)C4CCOCC4)cc3C(=O)N2C)O1	nt	nt	nt	-7.0	nt	-0.5[16.7 µM]
COc1ccc(-c2cc(=O)oc3c(C)c(OC(C)C(=O)NCc4ccccn4)ccc23)cc1 (stereo not drawn)	-0.4	-1.5	76.7*	-3.2	-76.7	-8.6
C[C@H]1CN([C@@H](C)CO)C(=O)Cc2cc(NS(=O)(=O)c3ccc(Cl)cc3)ccc2O[C@H]1CN(C)C(=O)Nc1ccccc1	nt	nt	nt	-9.9	nt	-5.1[16.7 µM]
O=C(NNc1nc2ccc(Cl)cc2s1)c1cc(-c2cccs2)nc2ccccc12	0.1	nt	89.4*	8.8	-89.4	-0.4
COc1ccc(N2C(=O)/C(=C/c3ccc([N+](=O)[O-])cc3)C=C2c2ccccc2)cc1	-2.7	-2.3	96.4*	-3.3	-96.4	-4.8
O=C(COC(=O)c1cc([N+](=O)[O-])ccc1N1CCOCC1)Nc1cc(F)ccc1F	-1.3	-1.8	85.0*	2.9	-85.0	nt
O=C1CSC(=S)N1N=Cc1cccc2ccccc12	0.2	-4.2	-3.3	36.6	3.3	nt
CCc1cc2c(COC(=O)c3cc(S(=O)(=O)N4CCOCC4)ccc3F)cc(=O)oc2cc1O	0.9	-6.3	77.5*	-2.6	-77.5	-0.4
Cc1ccc(S(=O)(=O)NC(=NCC(=O)O)c2ccc(F)cc2)cc1	-0.3	-2.4	-15.4	-2.0	15.4	-7.7
O=C(O)CCC(=O)Nc1ccccc1C(=O)Nc1ccccc1	-0.6	-3.5	-7.2	12.5	7.2	114.6*
COc1ccc(-c2oc(/N=C/N3CCOCC3)c(C#N)c2-c2ccc(OC)cc2)cc1	-1.2	1.5	72.2*	-1.9	-72.2	-5.3
CCOc1ccccc1NC(=O)c1sc2ncn(CC(=O)N3CCOCC3)c(=O)c2c1C	-1.6	3.8	71.2*	20.7	-71.2	nt
COc1ccc(/C=C2/SC(=S)N(CCCC(=O)Nc3ccccc3C(=O)O)C2=O)cc1	-3.0	-7.5	nt	7.9	nt	-4.5
C[C@@H]1CN([C@@H](C)CO)S(=O)(=O)c2ccc(-c3ccccc3)cc2O[C@@H]1CN(C)C	nt	nt	nt	nt	nt	-1.9[16.7 µM]
CC(=O)N(C)C[C@@H]1Oc2cc(C#CC3CCCC3)ccc2S(=O)(=O)N([C@@H](C)CO)C[C@H]1C	nt	nt	nt	2.4	nt	46.0[16.7 µM]
N#CC(CCc1ccc([N+](=O)[O-])cc1)(CCc1ccc([N+](=O)[O-])cc1)C(N)=O	-1.6	42.6*	-7.0	-19.3	7.0	-5.2
C[C@@H]1CCCCO[C@@H](CN(C)S(C)(=O)=O)[C@H](C)CN([C@@H](C)CO)C(=O)c2cc(NC(=O)c3ccccc3)ccc2O1	nt	nt	nt	-2.8	nt	5.9[16.7 µM]
C[C@@H]1CCCCO[C@@H](CN(C)S(=O)(=O)c2cccs2)[C@H](C)CN([C@@H](C)CO)C(=O)c2cc(NC(=O)Nc3ccc(C(F)(F)F)cc3)ccc2O1	nt	nt	nt	-4.3	nt	-10.2[16.7 µM]
COc1cc(-c2nc(-c3cccc(C)c3)no2)cc(OC)c1OC	-2.2	-3.4	84.1*	-2.8	-84.1	-4.3
Cc1nc(NC(=O)c2ccco2)sc1-c1csc(Nc2ccc(Cl)cc2)n1	0.1	-1.5	84.5*	0.3	-84.5	-25.6
COc1cccc(Nc2c(Nc3cccc(OC)c3)c(=O)c2=O)c1	-0.2	-0.7	1.7	-5.4	-1.7	-1.3
Cc1ccc(-c2nc(N)n(C(=O)c3cccs3)n2)cc1	10.1	83.4*	-27.9	-2.8	27.9	-3.2
SMILES	CAL PDZ FP-1	CAL PDZ FP-2	SR-BI HDL uptake	ARNT-TACC3 inh	SR-BI uptake up	miR122 inh
COc1ccc(NS(=O)(=O)c2ccc(OC)c(OC)c2)cc1OC	-0.7	-3.6	9.4	4.3	-9.4	?
COc1ccccc1/C=C(\NC(=O)c1ccc(OC)c(OC)c1)C(=O)Nc1cccc([N+](=O)[O-])c1	-1.3	-1.0	74.0*	-0.8	-74.0	nt
COc1ccc(NC(=O)N2C[C@@H](O)COC[C@@H]3O[C@H](CC(=O)N4CCN(C)CC4)CC[C@H]32)cc1	nt	nt	nt	1.0	nt	3.0[16.7 µM]
COC(=O)C[C@H]1C[C@H]2c3cc(NC(=O)Nc4ccc(OC)cc4)ccc3O[C@H]2[C@H](CO)O1	nt	nt	nt	3.4	nt	7.3[16.7 µM]
CN1C(=O)c2cc(NC(=O)c3cccs3)ccc2OC[C@H]2O[C@@H](CC(=O)NCC(F)(F)F)CC[C@@H]21	nt	nt	nt	-6.5	nt	-8.3[16.7 µM]
CC1CN(C(=O)c2cc(S(=O)(=O)N3CCCC3)ccc2Cl)CC(C)O1 (stereo not drawn)	-2.1	-2.0	4.8	-4.9	-4.8	nt
Cc1c(NC(=O)c2cc(-c3ccccc3)nc3ccccc23)c(=O)n(-c2ccccc2)n1C	-1.4	nt	77.2*	2.1	-77.2	-1.0
COCc1cc(C)nc(OCC(=O)N/N=C/c2ccccc2O)c1C#N	-2.6	-0.6	-29.4	80.6*	29.4	nt
COc1cc(C(=O)Nc2ccc(NC(=O)c3ccco3)nc2)cc(OC)c1OC	-3.9	4.2	72.4*	7.0	-72.4	-3.4
CC(C)C1Oc2ccccc2N(CC(=O)N(Cc2ccccn2)C2CC2)C1=O (stereo not drawn)	-0.3	nt	-369.4	-0.8	369.4*	nt
O=C(NC1CCCC1)[C@H]1[C@H](CO)[C@H]2Cn3c(ccc(C4=CCCC4)c3=O)[C@@H]1N2C(=O)c1ccccc1	nt	nt	nt	7.7	nt	nt
Cc1oc(C(=O)O)cc1COc1ccc2c(C)cc(=O)oc2c1	-0.3	-4.0	10.8	0.1	-10.8	-1.5
CCOc1ccc2cc(S(=O)(=O)N3CCN(C)CC3)ccc2c1	-2.7	1.0	-43.5	nt	43.5	4.7
COC(=O)c1c(C)oc(C)c1S(=O)(=O)NCC1CC1	-0.1	-4.2	-8.3	-12.7	8.3	96.6*
COc1ccc(NC(=O)c2cn(-c3ccccc3)nc2-c2ccncc2)cc1	-2.5	1.1	49.3	-3.1	-49.3	nt
C[C@@H]1CCCCO[C@H](CN(C)S(=O)(=O)c2ccccc2)[C@H](C)CN([C@H](C)CO)C(=O)c2cc(NC(=O)Nc3ccccc3)ccc2O1	nt	nt	nt	-3.7	nt	-3.6[16.7 µM]
Cc1csc2c(=O)sc(NC(=O)c3ccco3)nc12	-1.3	nt	0.4	-8.5	-0.4	117.3*
CCCNC(=O)N(C)C[C@H]1Oc2ncc(C#CC3CC3)cc2C(=O)N([C@@H](C)CO)C[C@@H]1C	nt	nt	nt	-8.3	nt	1.6[16.7 µM]
COc1ccc(Cl)cc1CNCCCSc1ncccn1	-0.1	-0.7	nt	4.9	nt	-7.1
C[C@H](CO)N1C[C@H](C)[C@@H](CN(C)C(=O)c2ccncc2)Oc2ncc(C#CC3CCCC3)cc2C1=O	nt	nt	nt	nt	nt	-3.2[16.7 µM]
